Screening results deposited in PubChem by several laboratories.
STEP block = STEP (human) phosphatase inhibition | P54829 | recombinant STEP, OMFP fluorogenic substrate, fluorescence | inhibition, % at 20 µM | actives 0.25% (n = 360,000);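 active = inhibition at 20 µM, scaled per plate between control wells, above about 37%, limit read from the data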;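 note: 0% = DMSO with enzyme and substrate and 100% = substrate only without enzyme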
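medium = Bis-Tris buffer pH 6.0, 2.5 mM DTT, 0.005% Tween 20 | test system = STEP (striatal-enriched tyrosine phosphatase) enzyme, cell-free | measure = normalized % inhibition | compound dosing = 20 µM, 1% DMSO | also added = 25 µM OMFP | schedule = reaction 20 min, ambient temperature | measured by = fluorescence read at 480 nm ex / 540 nm em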
LMPTP block = blocks human LMPTP phosphatase. inhibition, % at 20 µM. recombinant LMPTP-A, OMFP fluorogenic substrate, fluorescence intensity. actives 0.22% (n = 360,000). P24666;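 active = compounds that cut the enzyme signal by at least half of the control window in the single-dose screen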;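 note: plate controls were DMSO wells with enzyme plus substrate for no effect and substrate without enzyme for full effect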
Target sequence (P24666 whole entry, looked up): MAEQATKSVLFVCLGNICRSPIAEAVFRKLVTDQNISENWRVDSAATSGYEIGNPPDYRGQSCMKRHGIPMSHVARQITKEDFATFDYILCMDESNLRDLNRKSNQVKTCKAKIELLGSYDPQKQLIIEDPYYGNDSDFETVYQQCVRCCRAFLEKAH
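Test system: LMPTP-A phosphatase enzyme; input: 0.625 nM LMPTP-A final; reagent: OMFP substrate, 400 µM final; compound dosing: 20 µM single dose, 3% DMSO; incubation: 50 min dark incubation at room temperature; measured by: endpoint fluorescence intensity from OMFP dephosphorylation; measure: % inhibition relative to no-enzyme and uninhibited control wells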
Scp1 inh = blocks human Scp-1 phosphatase activity; inhibition, % at 20 µM; Recombinant Scp1, phosphopeptide, malachite green phosphate absorbance; actives 0.88% (n = 340,000); Q9GZU7;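 active = inhibition above about 50% at 20 µM, limit read from the data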;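 note: plate controls were DMSO wells with enzyme for no effect and wells lacking enzyme for full effect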
Target sequence (Q9GZU7 76-261 limits assumed): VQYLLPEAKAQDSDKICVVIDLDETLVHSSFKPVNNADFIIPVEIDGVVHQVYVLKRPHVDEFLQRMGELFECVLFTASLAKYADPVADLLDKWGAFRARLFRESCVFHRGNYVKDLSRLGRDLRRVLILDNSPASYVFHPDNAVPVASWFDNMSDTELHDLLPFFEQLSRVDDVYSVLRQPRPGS
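Test system: SCP-1 catalytic domain; Buffer or medium: Acidic Tris acetate buffer with magnesium and detergent; Also added: Phosphorylated 17-residue peptide substrate; Compound: single 20 µM dose, 1% DMSO; Schedule: enzyme reaction 45 min at room temperature, colour 5 min, stabilisation 30 min; Signal: Phosphate-binding colour reagent, absorbance read at 630 nm.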
rCAG RNA binder = binds r(CAG) RNA repeats; r(CAG) RNA repeat, TO-PRO-1 dye displacement fluorescence; actives 1.3% (n = 370,000); AID 651821; inhibition, % at 3 µM;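 active = inhibition above the plate cutoff, the mean of all test compounds on that plate plus 3 SD, cut at about 35% in these data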;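 note: 0% = DMSO alone and 100% = 100 µM mitoxantrone as full dye displacement; higher means more dye released from RNA so lower well fluorescence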
NadD inh = inhibitors of Staphylococcus aureus NadD; purified NadD enzyme, colorimetric absorbance read-out; inhibition, % at 20 µM; actives 0.78% (n = 360,000); AID 602399; in the data active = inhibition above about 26%
rCAG binder conf = r(CAG) RNA repeat binding, confirmation; shares compounds with rCAG RNA binder; TO-PRO-1 dye displacement fluorescence; inhibition, % at 3 µM; actives 70% (n = 4,300); AID 652065;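 active = inhibition above a per-plate cutoff, the mean inhibition of sample wells plus 3 SD, cut at about 35% in these data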;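 note: loss of TO-PRO-1 fluorescence as compound displaces dye from 1x1 AA loop RNA; 0% = DMSO only wells and 100% = 100 µM mitoxantrone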
dCAG dye counter = counter-screen for rCAG RNA binders: DNA CAG dye complex inhibitors; d(CAG) DNA oligo TO-PRO-1 dye displacement, fluorescence; shares compounds with rCAG RNA binder; inhibition, % at 3 µM; AID 652068; actives 94% (n = 4,300);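 active = inhibition above its plate's cutoff, the mean test-well inhibition plus 3 SD, cut at about 4.8% in these data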;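 note: 0% = DNA dye mix with DMSO and 100% = 100 µM mitoxantrone; hits displace the dye from DNA and so lower well fluorescence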
dCAG dye DR = DNA CAG dye complex inhibition, dose response counter-screen; IC50, µM; shares compounds with rCAG RNA binder; actives 20% (n = 250); DNA CAG/GTC duplex TO-PRO-1 dye displacement fluorescence; in the data active = IC50 below about 10 µM
* hit, by the source's call; i = inactive; · = not tested or not shown; ! = a repeat was not active. An excerpt weighted towards active compounds, which were near 2.6% of everything screened.

SMILES | STEP block | LMPTP block | Scp1 inh | rCAG RNA binder | NadD inh | rCAG binder conf | dCAG dye counter | others
COC(=O)c1cc2c(c3c4cc(C)ccc4n(S(=O)(=O)c4ccc(C)cc4)c13)C(=O)N(Cc1ccccc1)C2 | · | · | · | 13 | · | · | ·
COc1ccc(/C=C2/SC(=S)N(NS(=O)(=O)c3ccc(C)cc3)C2=O)cc1 | 1 | 3 | -3 | 84* | 20 | 84* | 47*
O=C(O)CN1C(=O)/C(=C\c2cc(Br)ccc2OCc2ccccc2F)SC1=S | 6 | 4 | 2 | 65* | 15 | 87* | 61*
O=C(CSc1nnc(SCc2ccccc2Cl)s1)N/N=C/c1ccc(C(=O)O)cc1 | 1 | 2 | 6 | 49* | 4 | 60* | 17*
Cc1ccc(S(=O)(=O)NN2C(=O)/C(=C/c3cccs3)SC2=S)cc1 | -1 | 1 | 3 | 63* | 5 | 55* | 22*
COCCCN1C(=O)[C@H](CC(=O)NCCCN2CCCC2=O)[C@]2(C(=O)OC)CCCCC=C12 | · | · | · | 1 | · | · | ·
O=C(C1COc2ccccc2O1)N1CCCC1 (centres undefined) | -4 | -1 | -2 | 1 | 5 | · | ·
S=c1[nH]nc(-c2cc(-c3ccccc3)n[nH]2)n1N=Cc1cccc(OCc2ccccc2)c1 | · | · | · | 77* | · | 63* | 32*
Cc1ccc2nc(-c3ccccc3)c(-c3ccccc3)nc2c1 | 2 | 1 | -3 | -5 | -3 | · | ·
Cc1ccc(C)c(OCC(=O)NC(Cc2c[nH]c3ccccc23)C(=O)O)c1 (centres undefined) | 4 | 2 | 7 | 20 | 2 | · | ·
CCOC(=O)[C@@]12CCCC3=C1N(CCC3)C(=O)[C@H]2CC(=O)NCc1ccccc1 | · | · | · | -2 | · | · | ·
CN(C)c1ccc(NC(=S)OC2CCC23CCC(c2ccccc2)CC3)cc1 (centres undefined) | · | · | · | 5 | · | · | ·
Cc1ccc(CN2CCCCC(NC(=O)c3ccc(C)cc3)C2=O)cc1 (centres undefined) | · | · | · | -1 | · | · | ·
O=C(/C=C/c1cccs1)NC(=S)Nc1ccc(S(=O)(=O)Nc2ccccc2C(F)(F)F)cc1 | 2 | 3 | -11 | 56* | 15 | 70* | 32* | dCAG dye DR=i
O=C(CSc1nnc(-c2ccccc2)n1Cc1ccco1)Nc1ccc(OCc2ccccc2)cc1 | · | · | · | 8 | · | · | ·
COc1cc([N+](=O)[O-])cc(/C=C2/SC(=S)N(Cc3ccccc3)C2=O)c1O | 8 | 5 | 4 | 79* | 8 | 95* | 85*
Cc1ccc(C)c(S(=O)(=O)Nc2ccccc2C(=O)Nc2cc(C)on2)c1 | -1 | 0 | 0 | 77* | -1 | 77* | 32* | dCAG dye DR=i
O=C(N[C@H](Cc1ccccc1)C(=O)NCc1ccco1)[C@H]1O[C@@H](n2ccc(=O)[nH]c2=O)[C@H](O)[C@@H]1O | · | · | · | 0 | · | · | ·
O=C(Nc1ccccc1C(=O)O)c1cccc(NC(=O)c2ccccc2Br)c1 | -1 | 0 | -3 | 48* | -7 | 33 | 9.5*
O=C(NC(=S)Nc1ccc(CN2CCCCC2)cc1)c1cccc(OCc2ccccc2)c1 | 6 | 5 | 2 | -4 | -1 | · | ·
CCOc1cc(/C=C\c2nc(O)c([N+](=O)[O-])c(=O)[nH]2)ccc1OC(C)CC (centres undefined) | 1 | -1 | -4 | 45* | -3 | 46* | 9.5* | dCAG dye DR=>30
O=C(CCc1ccccc1)N[C@H]1[C@H](OC(=O)c2cccnc2)CCC[C@@]12C(=O)N(Cc1ccccc1)c1ccccc12 | · | · | · | 6 | · | · | ·
Cc1cccc(C)c1-n1cccc1/C=C1\SC(=S)N(c2cccc(C(=O)O)c2)C1=O | 1 | 6 | -4 | 84* | 29 | 78* | 41*
CCOC(=O)c1csc(NC(=O)COc2ccc(Cl)cc2Cl)n1 | 0 | 1 | -8 | 0 | -8 | · | ·
CC(=O)NS(=O)(=O)c1cccnc1Nc1ccc(Cl)c(Cl)c1 | -8 | 0 | -4 | 37* | -4 | 38* | 14*
SMILES | STEP block | LMPTP block | Scp1 inh | rCAG RNA binder | NadD inh | rCAG binder conf | dCAG dye counter | others
Cc1cc(=O)[nH]c(SCC(=O)Nc2nc3ccccc3s2)n1 | 3 | -2 | 2 | 7 | -1 | · | ·
C=CCc1cccc2cc(C(=O)O)c(=O)oc12 | -1 | -1 | -2 | 22 | -3 | · | ·
O=C(c1cc(C(=O)N2CCOCC2)c2nc3ccccc3n2c1)c1cc(Cl)cc(Cl)c1O | 2 | -1 | -13 | 46* | 12 | 44* | 12*
COc1ccc(C2=NN(c3nc4ccccc4s3)C(=O)/C2=C\N(C)C)cc1 | 0 | 0 | -1 | 46* | 2 | 38* | 13*
CCCCNC(=O)c1sc(=S)n2c1[nH]c(=O)c1ccc(C(=O)NCCc3ccc(OC)c(OC)c3)cc12 | 9 | 0 | -5 | · | 22 | · | ·
CC(=O)Nc1ccc(CNc2nc(NC(C)C)nc3cc(-c4ccccc4)sc23)cc1 | 8 | 5 | · | 2 | 22 | · | ·
COc1cc(NC(=O)COc2ccc(Cl)cc2)ccc1NC(=O)C(C)C | 3 | -2 | -9 | · | -8 | · | ·
Cc1ccc(OCc2n[nH]c(=S)n2C2CCCCC2)cc1 | 1 | 2 | -5 | 3 | 4 | · | ·
CCOc1cc(/C=C2\C(=O)ON=C2c2ccccc2)ccc1OC | 3 | -1 | -13 | 4 | 13 | · | ·
c1ccc(-c2nnc(-c3ccco3)o2)cc1 | -1 | -1 | -2 | -2 | -2 | · | ·
O=c1cc(-c2ccccc2)nc2c(-c3ccccc3)c(C(F)(F)F)[nH]n12 | 1 | 1 | -3 | 92* | 11 | 77* | 42*
N#Cc1c(-c2ccc(Cl)cc2)cc(-c2ccccc2)nc1SCC(=O)O | 2 | 1 | -4 | 76* | 11 | 84* | 53*
Cc1ccc(S(=O)(=O)Oc2ccccc2/C=C2\SC(=O)NC2=O)cc1 | 2 | -1 | -6 | 42* | -1 | 30 | 7.4*
Fc1cccc2sc(Nc3nc4c(F)cccc4s3)nc12 | 3 | -1 | -3 | 58* | 13 | 60* | 24*
O=C(NCCc1ccccc1)OCc1cn(-c2ccc(F)c(F)c2)nn1 | · | · | · | 0 | · | · | ·
O=C1c2[nH]nc(-c3ccccc3)c2C(c2ccc(F)cc2)N1Cc1ccccc1 (centres undefined) | · | · | · | 6 | · | · | ·
Cc1ccc(NS(=O)(=O)c2ccccc2)c(NS(=O)(=O)c2ccccc2)c1 | 1 | -3 | -8 | 49* | -9 | 48* | 13*
Cc1nc2ccccc2c(=O)n1/N=C/c1ccc(O)c(O)c1O | 17 | 84* | 8 | 44* | 33* | 51* | 19*
NS(=O)(=O)c1ccc(-c2ccc(/C=C3\SC(=S)N(C4CCS(=O)(=O)C4)C3=O)o2)cc1 (centres undefined) | -3 | 12 | -13 | 35* | 35* | 19 | 14*
Cc1ccc(CN2[C@@H](Cc3ccccc3)C(=O)CS2(=O)=O)cc1 | 0 | 0 | -11 | 41* | 3 | 21 | 9.1*
